ChEMBL document CHEMBL1149211, “Synthesis of 1,7-annulated indoles and their applications in the studies of cyclin dependent kinase inhibitors” (Bioorg Med Chem Lett, 2004)
Converted amounts (≈) assume the structure as drawn.

Key:
[1] = tested on: HCT-116; test: Antiproliferative activity against HCT116 (human colon carcinoma) cell line.; format: functional, cell-based
[2] = tested on: NCI-H460; test: Antiproliferative activity against NCIH-460 (human lung) cell line.; format: functional, cell-based
[3] = target: T1, Cyclin-dependent kinase 4/cyclin D1 (Homo sapiens, UniProt P11802); test: Inhibition of Cyclin D1-cyclin-dependent kinase 4.; format: protein-complex assay
How it was run: (§1)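 Cyclin D1/CDK4 enzyme inhibition determined by measuring phosphorylation of Rb protein; staurosporine included as standard; IC50 derived.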

[4] = target: cAMP-dependent protein kinase (PKA) (Homo sapiens, UniProt P22694+P17612+P22612); test: Inhibition of protein kinase A mediated histone phosphorylation; format: protein assay
How it was run: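 PKA enzyme assay measuring phosphorylation of histone substrate; staurosporine used as standard; IC50 reported.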

[5] = target: Cyclin-dependent kinase 2/cyclin E (Homo sapiens, UniProt P24941); test: Inhibition of Cyclin E-cyclin-dependent kinase 2 mediated RbING-phosphorylation; format: protein-complex assay
How it was run: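 Cyclin E/CDK2 enzyme assay following substrate phosphorylation, with Rb^ING as substrate; staurosporine run as standard; IC50 reported.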

[6] = tested on: HCT-116; test: G1 cell cycle arrest (fold increase over control) in HCT116 cells at 3*IC50; format: functional, Homo sapiens
How it was run: (§2)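 HCT-116 cells exposed to compound for 24 h, then analysed by flow cytometry; G1 arrest expressed as fold increase of G1 population over untreated control.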

[7] = tested on: HCT-116; test: G1 cell cycle arrest (fold increase over control) in HCT116 cells at IC50; format: functional, Homo sapiens; how it was run: as §2
[8] = target: Cyclin-dependent kinase 4 (Homo sapiens) (UniProt P11802); test: Inhibition of CDK4-specific Rb-S780 phosphorylation of HCT116 cells at 1xIC50 for 24 hr; format: functional, cell-based; details: HCT-116
How it was run: (§3)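 HCT-116 colon carcinoma cells treated 24 h with compound at 1× and 2× its antiproliferation IC50; Rb phosphorylation at Ser780 measured by Western blot with phospho-specific antibody; value expressed as % pRb inhibition.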

[9] = Solubility measured in 10% solution in EtOH.; format: physicochemical; details: read-out: S
How it was run: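 Solubility determined in 10% solutol in ethanol.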

[10] = target: Cyclin-dependent kinase 4 (Homo sapiens) (UniProt P11802); test: Inhibition of CDK4-specific Rb-S780 phosphorylation of HCT116 cells at 2xIC50 for 24 hr; format: functional, cell-based; details: HCT-116; how it was run: as §3
[11] = target: T1, Cyclin-dependent kinase 4/cyclin D1; test: Inhibition of Cyclin D1-cyclin-dependent kinase 4 mediated Rb21-phosphorylation; format: protein-complex assay; details: in the assay text read “RbING-phosphorylation” for “Rb21-phosphorylation”; how it was run: as §1

Chain of Cyclin-dependent kinase 4 (Homo sapiens) (P11802 whole entry): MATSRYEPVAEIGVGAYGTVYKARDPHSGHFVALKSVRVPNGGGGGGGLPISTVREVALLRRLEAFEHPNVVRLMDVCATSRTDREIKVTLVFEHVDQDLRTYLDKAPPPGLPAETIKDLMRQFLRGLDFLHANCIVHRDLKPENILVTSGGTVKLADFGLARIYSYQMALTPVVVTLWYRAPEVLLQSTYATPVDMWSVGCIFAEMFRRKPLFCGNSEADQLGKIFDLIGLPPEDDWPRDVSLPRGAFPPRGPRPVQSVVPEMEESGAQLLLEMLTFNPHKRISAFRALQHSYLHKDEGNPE
T1 sequence (P11802 whole entry): as above
T1 sequence (P24385 whole entry, further chain): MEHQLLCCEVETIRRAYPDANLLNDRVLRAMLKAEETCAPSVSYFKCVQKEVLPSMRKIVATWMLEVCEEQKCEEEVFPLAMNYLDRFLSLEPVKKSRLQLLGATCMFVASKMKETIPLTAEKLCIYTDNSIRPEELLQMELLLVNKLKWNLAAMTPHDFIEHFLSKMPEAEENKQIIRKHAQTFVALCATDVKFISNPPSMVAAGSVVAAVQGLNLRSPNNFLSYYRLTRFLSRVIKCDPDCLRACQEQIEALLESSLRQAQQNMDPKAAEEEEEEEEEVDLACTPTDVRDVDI

IC50 [1] [nM] | IC50 [2] [nM] | IC50 [3] [nM] | IC50 [4] [nM] | IC50 [5] [nM] | inhibition [8] [%] | solubility [9] [µg/mL] | inhibition [10] [%] | IC50 [11] [nM] | Compound | Fold increase [6] | Fold increase [7]
1730 | 5150 | 8 | 383 |  |  |  |  |  | CNCC1Cc2cccc3c(C4=C(c5c[nH]c6cc(F)ccc56)C(=O)NC4=O)cn(c23)C1.Cl (stereo not given) |  | 
940 | 740 | 72 | > 2000 | > 2000 |  |  |  |  | O=C1NC(=O)c2c1c1c3ccccc3ccc1c1c2c2cccc3c2n1CC(CO)C3 (stereo not given) | 1.64 | 1.14
3270 | 5650 | 64 | > 20000 |  |  |  |  |  | O=C1NC(=O)C(c2cn3c4c(cccc24)CC(CCl)C3)=C1c1c[nH]c2cc(F)ccc12 (stereo not given) |  | 
910 | 960 | 71 | > 2000 | 217 | 21 | 120 (≈ 303 µM) | 55 |  | O=C1NC(=O)c2c1c1c3ccccc3[nH]c1c1c2c2cccc3c2n1CC(CO)C3 (stereo not given) | 1.95 | 2.04
1250 | 690 | 23 | > 2000 |  |  | 4810 (≈ 10400 µM) |  |  | O=C1NC(=O)c2c1c1c3ccc(C(F)(F)F)cc3[nH]c1c1c2c2cccc3c2n1CC(CO)C3 (stereo not given) | 1.47 | 1.34
920 | 820 | 18 | 858 | 219 | 53 | 570 (≈ 1440 µM) | 65 |  | O=C1NC(=O)c2c1c1c3ccccc3[nH]c1c1c2c2cccc3c2n1C(CO)CC3 (stereo not given) | 1.51 | 1.32
> 10000 | > 10000 |  |  |  |  |  |  | > 2000 | NC(=O)[C@@H]1CCCN1CC1Cc2cccc3c(C4=C(c5c[nH]c6cc(F)ccc56)C(=O)NC4=O)cn(c23)C1 (stereo not given in full) |  | 
680 | 210 | 84 |  | 650 |  |  |  |  | Cn1ccc2ccc3c(c4c(c5c6cccc7c6n(c35)CC(CO)C7)C(=O)NC4=O)c21 (stereo not given) | 2.25 | 1.13
500 | 360 | 10 | > 2000 | > 2000 | 56 | 830 (≈ 1750 µM) | 74 |  | O=C1NC(=O)c2c1c1c3ccc(Br)cc3[nH]c1c1c2c2cccc3c2n1CC(CO)C3 (stereo not given) |  | 1.6
820 | 260 | 2 | 3020 | 79 |  | 620 (≈ 1500 µM) |  |  | O=C1NC(=O)c2c1c1c3ccc(F)cc3[nH]c1c1c2c2cccc3c2n1C(CO)CC3 (stereo not given) | 2.12 | 1.7
540 | 330 | 126 |  |  | 71 | 1070 (≈ 2610 µM) | 85 |  | O=C1NC(=O)c2c1c1c3ccccc3[nH]c1c1c2c2cccc3c2n1CC(CO)CC3 (stereo not given) | 1.9 | 1.8
1120 | 540 | 175 | > 2000 |  |  | 2780 (≈ 6840 µM) |  |  | O=C1NC(=O)c2c1c1c3ccccc3ccc1c1c2c2cccc3c2n1C(CO)CC3 (stereo not given) | 1.32 | 1.17
770 | 4750 | 898 |  |  |  |  |  |  | CN(C)CC1Cc2cccc3c(C4=C(c5c[nH]c6ccccc56)C(=O)NC4=O)cn(c23)C1 (stereo not given) | 1.17 | 1
> 10000 | > 10000 | 671 |  |  |  |  |  |  | COC(=O)CC(NCC1Cc2cccc3c(C4=C(c5c[nH]c6cc(F)ccc56)C(=O)NC4=O)cn(c23)C1)C(=O)OC (stereo not given) |  | 
360 | 430 | 22 | > 2000 | 141 | 25 | 890 (≈ 2150 µM) | 53 |  | O=C1NC(=O)c2c1c1c3ccc(F)cc3[nH]c1c1c2c2cccc3c2n1CC(CO)C3 (stereo not given) | 2.32 | 1.67
370 | 540 | 31 | > 2000 |  | 0 |  | 23 |  | O=C1NC(=O)c2c1c1c3ccccc3[nH]c1c1c2c2cccc3c2n1CCC3CO (stereo not given) | 1.44 | 1.17
1830 | 1960 | 15 | > 2000 | 284 | 69 | 490 (≈ 1150 µM) | 77 |  | COc1ccc2c(c1)[nH]c1c2c2c(c3c4cccc5c4n(c13)CC(CO)C5)C(=O)NC2=O (stereo not given) | 2 | 1.8
1250 | 1720 | 210 | > 2000 |  |  |  |  |  | O=C1NC(=O)c2c1c1c3ccccc3ccc1c1c2c2cccc3c2n1CCC3CO (stereo not given) | 1.3 | 1.2
